Experimental data from ChEMBL document CHEMBL4513216, “Probing the Open Global Health Chemical Diversity Library for Multistage-Active Starting Points for Next-Generation Antimalarials” (ACS Infect Dis, 2020).

Assay: Toxicity liver stage against HepG2, at 10uM
Format: cell-based
Design: test concentration 10 uM, cell line HepG2-A16-CD81EGFP
Settings: human, HepG2-A16-CD81EGFP cells; read-out: INHIBITION
Summary of the method: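 Uninfected HepG2-A16-CD81EGFP cells, 3 × 10^3 per well, 1536-well, plated on prespotted compound at 10 μM final, parasite-free screening media added to match infected plates; puromycin 10 μM positive, DMSO 0.5% negative; run in parallel with 48 h PbLuc assay at 37 °C, 5% CO2; viability by CellTiter-Glo luminescence, normalized to controls.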

| Structure (SMILES) | cytotoxicity at 10 µM [%] |
| --- | --- |
| CN1CC(=O)N(C2CCC2)Cc2c(NC3CCNCC3)ncnc21 | 8.77 |
| Cc1cc(C)n2cc(CN3CCCC3Cn3nc(C)nc3C)nc2n1 (centres undefined) | 4.91 |
| CNS(=O)(=O)CCCN1CCCN(Cc2ccccc2)CC1C (centres undefined) | 9.77 |
| Cc1cc2ccccc2n1CCC(=O)N1CCCCC1CCO (centres undefined) | 10.4 |
| Cc1oncc1C(=O)N[C@@H]1CN(c2ncccn2)C[C@@H]2CCCO[C@@H]21 | 6.21 |
| O=C(Cc1ccc(F)cc1)NCCNc1cc(N2CCCC2)ncn1 | -8.37 |
| CCOc1ccnc(N2CCN(Cc3ncccc3C)CC2)n1 | -7.32 |
| Cc1nc2c(c(NC3CC3)n1)CCN(C(=O)CCc1cccnc1)CC2 | -9.1 |
| O=C(C1CCOCC1)N1CC[C@H]2[C@H]1CCN2c1nncs1 | -4.78 |
| O=C(NCc1ccc2c(c1)OCO2)c1ccc(N2CCCCC2)nn1 | -9.7 |
| CCC(C)(N)c1nc(=O)c(C)c(C)[nH]1 (centres undefined) | -1.82 |
| Cc1cccc(-c2noc(CN3CCCC3Cn3cncn3)n2)c1 (centres undefined) | 0.983 |
| O=C(NC[C@H]1OC[C@@H](NC2CCC2)[C@@H]1O)Nc1ccccc1 | -4.16 |
| CC(C)(C)n1ncc2c1NC(=O)CSC2c1ccc2c(c1)OCCO2 (centres undefined) | -1.74 |
| Cc1nc(C)c(CN(C)C2CCN(C(=O)OC(C)(C)C)CC2)s1 | 3.51 |
| O=C1[C@@H]2CN(c3ncc(Cl)cc3F)C[C@]2(C(=O)O)CN1CC1CC1 | -0.33 |
| CC(=O)N1CCCC(c2nc(N(C)C)ncc2-c2ccccc2)C1 (centres undefined) | 14.7 |
| CO[C@@H]1CCN(S(=O)(=O)N(C)C)[C@@H]2CN(Cc3ccncc3)C[C@@H]21 | 15.1 |
| CCCc1nc(CNc2cc(CS(C)(=O)=O)ccc2Cl)no1 | -2.07 |
| Cc1n[nH]c(C)c1CCNC(=O)C1CCCN(Cc2ccco2)C1 (centres undefined) | -6.23 |
| CN(C(=O)CC1=CCCCC1)C1CCCN(C2Cc3ccccc3C2)C1 (centres undefined) | -0.296 |
| Fc1cccc(Oc2ccc(CNCC3CNc4ccnn4C3)cn2)c1 (centres undefined) | -7.16 |

| Structure (SMILES) | cytotoxicity at 10 µM [%] |
| --- | --- |
| COCCN1CCC(CN(CC2CCCO2)C(=O)C2CCOCC2)CC1 (centres undefined) | -0.401 |
| Cc1cncc(Oc2ccc(CO)cc2)n1 | 5.81 |
| CN(Cc1cccnc1)C(CO)c1cccc(Br)c1 (centres undefined) | -5.37 |
| O=C(CN1CCCCCCC1=O)NCc1ccccn1 | -15.3 |
| COc1ccc(-n2ccc(C(=O)NCCN3CCCC(C)C3)n2)cc1 (centres undefined) | -0.0158 |
| CN(C)C(=O)Cn1cc(C(=O)NCCc2ccc(C(F)(F)F)cc2)nn1 | -15.6 |
| CCN1CCN(S(=O)(=O)N2CCC(OC)CC2)[C@H]2CS(=O)(=O)C[C@H]21 | -1.6 |
| CCc1n[nH]c(C(=O)N2CCN(c3ccc4ccccc4c3)CC2)c1C | -3.03 |
| CCN(C(=O)CCCOC)C(c1ccc(Cl)cc1)c1ccccn1 (centres undefined) | -7.25 |
| CCC(c1ccc(F)cc1F)S(=O)(=O)CCO (centres undefined) | -137 |
| CCS(=O)(=O)N1C[C@@H](Oc2ccccn2)[C@H]2OCCC[C@H]21 | 5.08 |
| Cn1cnnc1C1CCCN(C(=O)COCc2ccccc2)C1 (centres undefined) | -18.1 |
| N#CCCN(Cc1ccccn1)Cn1cc(Cl)cn1 | 1.49 |
| CCOc1ncccc1Cn1cc(-c2cncnc2)nn1 | 2.38 |
| CN(CC1CC1)c1ccc2ccc(C(=O)NCCc3ccccc3)cn12 | -1.83 |
| Cc1nc(CN(Cc2ccc3c(c2)OCCO3)C2CCCC2)no1 | -9.19 |
| CN1C[C@@H]2CC[C@H]1CN(C(=O)COCc1nc3ccc(F)cc3[nH]1)C2 | -1.88 |
| CN(C)C(=O)C1CCC2(CCN(Cc3cnn(C)c3)CC2)C1 (centres undefined) | 5.01 |
| O=C(CN1CCC[C@@H]1C(=O)O)NCCOc1cccc(C(F)(F)F)c1 | -1.7 |
| O=C1C(N2CCN(c3ccc(O)cc3)CC2)CCN1C1CCOCC1 (centres undefined) | 12.6 |
| CC(C)c1ccc(CN2CCC(CNS(=O)(=O)C3CC3)C2)cc1 (centres undefined) | -1.37 |
| CN1CCc2c(C#N)c(NCc3ccncc3)n3cnnc3c2C1 | 10.8 |

| Structure (SMILES) | cytotoxicity at 10 µM [%] |
| --- | --- |
| O=C(NCC(F)F)c1ccc(S(=O)(=O)NCCc2c[nH]cn2)cc1 | -1.99 |
| O=c1oc(-c2ccc(F)cc2)nn1CN1CCN(CC2CC2)CC1 | 1.44 |
| CCN(CC)CCn1c(=O)oc2ccccc21 | 2.96 |
| O=C(O)CN1CCC(c2ccccc2)CC1 | 1.73 |
| O=C(CN1CCCC(CO)C1)NCCOc1cccc(Cl)c1 (centres undefined) | -12.2 |
| CCCc1cc(CNC2CCN(c3nc4ccccc4s3)CC2)on1 | -4.34 |
| O=C(O)[C@@H]1CN(C2CCCCC2)C[C@H]1C1CC1 | -140 |
| CN1CC(=O)N(c2ccccc2)CC12CCN(Cc1nccs1)C2 (centres undefined) | 3.33 |
| CCn1ncc2c1C(COC)CN(S(=O)(=O)C1CC1)C2 (centres undefined) | 11.1 |
| CC(C)COC1CC2(CCN(C(=O)Cc3ccccn3)CC2)C1 | -113 |
| COc1ccc2c(c1)CCCN2C(=O)NCCc1cnn(C)c1 | -6.94 |
| COc1cc(NC(=O)NCc2nccn2C)ccc1Br | -9.11 |
| CS(=O)(=O)N1CC(c2nc[nH]n2)c2cc(C(=O)NC3CCCC3)ccc21 (centres undefined) | -131 |
| Cc1cccc(CN2CC[C@@H]3O[C@@H](C(=O)N4CCN(C)CC4)C[C@@H]32)n1 | 1.04 |
| O=C(c1cncnc1)N1Cc2ccccc2OC2(CCOCC2)C1 | -8.46 |
| Cc1ccc(-c2ncc(C(=O)N3CCCN4CCC[C@H]4C3)c(O)n2)cc1 | -8.04 |
| CNC(=O)C1CN(C(C)C)CCN1c1ncccn1 (centres undefined) | 1.22 |
| CN(CC1(CO)CCOCC1)[C@@H]1c2ccccc2C2(CCNCC2)[C@H]1O | -6.87 |
| COc1ccc(CC2(CO)CCN(c3cc(N)ncn3)CC2)cc1 | -12.9 |
| Cn1cnc2c(-c3ccccc3)nc(C3CCNCC3)cc21 | -109 |
| O=C(CC(F)(F)F)Nc1cc(F)ccc1OCC1CCCO1 (centres undefined) | 5.48 |
| N#Cc1ccc(NCCCOCC2CCOC2)c(F)c1 (centres undefined) | 1.1 |

| Structure (SMILES) | cytotoxicity at 10 µM [%] |
| --- | --- |
| COc1ccc(OC)c(CN2CCc3nc4ccsc4c(=O)n3CC2)c1 | 43.5 |
| CN(CC1CCCO1)c1nc(-c2cccnc2)nc2c1CCNCC2 (centres undefined) | -4.68 |
| CC(Cc1cnccn1)NC(=O)COc1ccc(F)cc1F (centres undefined) | -44.4 |
| Cc1nc(NCC23CCCN2CCC3)cc(C2CCCNC2)n1 (centres undefined) | 7.54 |
| COCCN1CCc2ccccc2NCCC1=O | -2.51 |
| Cc1ccc(C(=O)N2CC[C@H](N3CCOCC3)[C@H](CCCO)C2)cc1O | -154 |
| CC(C)(C)n1ncc2c1CCCC2NCc1ccsc1 (centres undefined) | 3.59 |
| O=C1CN(CCS(=O)(=O)c2ccc(Cl)cc2)CCN1 | -9.2 |
| Cc1noc(OCCOc2cccc(C#N)c2)n1 | 0.63 |
| COCCn1ccnc1-c1cc(CN2CCCCC2)cs1 | -151 |
| COCC1CC2(CCN(C(=O)c3ccc(F)c(Cl)c3)CC2)CO1 (centres undefined) | -131 |
| CNC(=O)c1cn2cc(-c3ccc(F)cc3)n(CC=C(C)C)c(=O)c2n1 | -52.2 |
| COc1cc(CN(C)C(=O)NCc2nccs2)ccc1SC | -7.66 |
| NCCCC(=O)N1CCC2(CC1)CN(C(=O)c1ccc(Cl)cc1)CCO2 | 6.83 |
| CN(C)C(=O)N1CCC[C@]2(C(=O)N(C)C)CN(c3ccccn3)C[C@@H]2C1 | 7.13 |
| Cc1ccc(C(=O)Nc2cccc3c2C(=O)NC3)c(C)n1 | 0.102 |
| CCOC(=O)CN1CCC2(CCCN(CCOc3ccccc3)C2)C1 (centres undefined) | -2.63 |
| O=C(CCn1cccc1)N1CCc2[nH]nc(COc3ccccc3)c2C1 | 7.54 |
| O=C(c1ccnc(C2CCNCC2)c1)N1CCCC1 | 3.69 |
| O=C(O)[C@@H]1CN(C(=O)Cc2ccccc2Cl)C[C@H]1C1CC1 | 9.53 |
| O=C(NCc1ccco1)[C@@]12CCO[C@@H]1CCN(c1ncccn1)C2 | 0.864 |
| Cc1cnn(C2CCCN(C(=O)c3ccc(NC4CC4)nc3)C2)c1 (centres undefined) | -19.6 |

| Structure (SMILES) | cytotoxicity at 10 µM [%] |
| --- | --- |
| CCc1ccccc1CN1CCn2nc(CNC(C)=O)cc2C1 | 5.18 |
| COc1ccc(C[C@H]2CN(C(=O)CN(C)C)CC[C@H]2OC)cc1 | 3.96 |
| CNC(=O)C1CN(Cc2c[nH]cn2)CCN(C2CCOCC2)C1 (centres undefined) | -17 |
| Oc1cc(CC2COCCN(CC3(O)CCOCC3)C2)ncn1 (centres undefined) | 8.08 |
| Cc1cc(C)nc(NCc2nnc3n2CCCCC3)n1 | -10.6 |
| CC(=O)Nc1ccc(OCc2noc(C(=O)N3CCCCCC3)n2)cc1 | -23 |
| Cc1nocc1C(=O)N1CCCC2(CCN(c3cnn(C)c3)C2=O)C1 (centres undefined) | 2.43 |
| CC(C)N(C)S(=O)(=O)c1ccc2c(c1)CCN(C(=O)c1ccccn1)C2 | 10.3 |
| COCCN1CCC2(CC1)CC(Nc1ccc(C)nn1)CO2 (centres undefined) | -0.818 |
| Cc1ncc(C(=O)N2CC[C@@]3(O)CCN(C4CCCCC4)C[C@H]3C2)cn1 | -135 |
| CCn1ccnc1CN1CCN(CCOc2ccccc2OC)CC1 | -8.83 |
| Cn1ccc2c(-c3nccc(N)n3)ccnc21 | -16 |
| Cc1nc(C)n(CC2CCCN(Cc3cccc4c3OCCO4)C2)n1 (centres undefined) | -5.23 |
| Fc1cnc(N2CCO[C@H]3[C@H](OCCN4CCCC4)CC[C@@H]32)nc1 | 1.33 |
| Cc1noc(C)c1CN(C)C(=O)C1(NS(C)(=O)=O)CCCCC1 | -11.3 |
| CSc1ccc(C(=O)N(c2ccc(F)cn2)C2CCOCC2)o1 | -10.7 |
| CC(=O)N1CCC2(CC1)C(=O)N(C)c1ccc(F)cc12 | -116 |
| O=C(Nc1cccnc1)[C@H]1C[C@H]2CN(Cc3ccc(F)cc3)C[C@@H]1O2 | -82.9 |
| Cc1occc1C(=O)N1CCCC2(CCN(c3ccccc3)C2=O)C1 (centres undefined) | -5.5 |
| CCOC1COC2(CCN(Cc3cccc(C#N)c3)CC2)C1 (centres undefined) | -2.66 |
| CCc1cnc(N2CCC3(CC(=O)N(Cc4csc(C)n4)C3)C2)nc1 (centres undefined) | -2.71 |
